The source of these data is ChEMBL document CHEMBL4257561, “7-Deacetyl-10-alkylthiocolchicine derivatives - new compounds with potent anticancer and fungicidal activity” (Medchemcomm, 2018).

The test system of one experiment is MCF7. Put plainly: cells. The class given is functional, cell-based. As to conditions: Homo sapiens, MCF7, 72 h.
A further experiment has as its system MDA-MB-231. Put plainly: cells. The class given is functional, cell-based. The settings on record: Homo sapiens, MDA-MB-231, 72 h.
Another experiment concerns DLD-1. Briefly: cells. It is filed as functional, cell-based. As to conditions: Homo sapiens, DLD-1, 72 h.
The next experiment relates to LoVo. Briefly: cells. The class given is functional, cell-based. The settings on record: Homo sapiens, 72 h.
A short description of a further experiment: cells. The class given is cell-based. The settings on record: Homo sapiens, 72 h.
Experiment [1] concerns SK-OV-3. Briefly: cells. It is filed as functional, cell-based. The settings on record: Homo sapiens, SK-OV-3, 72 h.
The test system of experiment [2] is SK-OV-3. Briefly: cells. The class given is functional, cell-based. As to conditions: Homo sapiens, SK-OV-3, 72 h. This is another data set of the same source.
Experiment [3] has as its system Aspergillus niger. Put plainly: microbe, parasite or virus in culture. As to conditions: van Tiegen BAM4 ATCC 6275, 168 h. It is filed as functional.
The subject of experiment [4] is Aspergillus versicolor. Put plainly: microbe, parasite or virus in culture. The class given is functional. As to conditions: BAM8 ATCC 11730, 168 h.
Experiment [5] concerns Paecilomyces variotii. Briefly: microbe, parasite or virus in culture. It is filed as functional. The settings on record: BAM19 ATCC 18502, 168 h.
For experiment [6], the system named is Talaromyces funiculosus. Briefly: microbe, parasite or virus in culture. It is filed as functional. As to conditions: BAM22 ATCC 11797, 168 h.
Experiment [7] relates to Trichoderma viride. Put plainly: Antifungal activity against Trichoderma viride Pers after 7 days by microtiter method. The class given is functional. The settings on record: 168 h.
In experiment [8] the test system is Penicillium cyclopium. Briefly: Antifungal activity against Penicillium cyclopium Westling after 7 days by microtiter method. As to conditions: 168 h. It is filed as functional.
The test system of experiment [9] is Aureobasidium pullulans. Put plainly: microbe, parasite or virus in culture. It is filed as functional. As to conditions: BAM10 ATCC 9348, 168 h.
Experiment [10] concerns Chaetomium globosum. Briefly: microbe, parasite or virus in culture. As to conditions: BAM12 ATCC 6205, 168 h. The class given is functional.
Experiment [11] concerns Aspergillus niger. Put plainly: Fungicidal activity against Aspergillus niger van Tiegen BAM4 ATCC 6275 after 7 days by microtiter method. The class given is functional. As to conditions: van Tiegen BAM4 ATCC 6275, 168 h. A digest of the protocol: (§1)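 Single-spore isolates kept on PDA slants. Spore suspensions ([…] CFU/mL) taken from two-week slants. Compound stock was 10 mg in 200 µL methanol; 10 µL of stock added to 100 µL PDA (39 g/L) per well, then 10 µL spores. Incubated aerobically 7 days, 28±1°C, RH >95%, dark. Growth scored on a three-point scale (+/±/−). Triplicates, with untreated and IPBC controls.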

Experiment [12] concerns Aspergillus versicolor. Put plainly: Fungicidal activity against Aspergillus versicolor BAM8 ATCC 11730 after 7 days by microtiter method. It is filed as functional. The settings on record: BAM8 ATCC 11730, 168 h. A digest of the protocol:
as §1

The test system of experiment [13] is Paecilomyces variotii. Put plainly: Fungicidal activity against Paecilomyces variotii BAM19 ATCC 18502 after 7 days by microtiter method. It is filed as functional. The settings on record: BAM19 ATCC 18502, 168 h. The method in brief:
as §1

For experiment [14], the system named is Talaromyces funiculosus. Put plainly: Fungicidal activity against Penicillium funiculosum BAM22 ATCC 11797 after 7 days by microtiter method. The class given is functional. As to conditions: BAM22 ATCC 11797, 168 h. The method in brief: as §1
Experiment [15] has as its system Trichoderma viride. Put plainly: Fungicidal activity against Trichoderma viride Pers after 7 days by microtiter method. It is filed as functional. The settings on record: 168 h. A digest of the protocol: as §1
Experiment [16] deals with Penicillium cyclopium. Put plainly: Fungicidal activity against Penicillium cyclopium Westling after 7 days by microtiter method. It is filed as functional. As to conditions: 168 h. The method in brief:
as §1

Experiment [17] concerns Aureobasidium pullulans. Briefly: Fungicidal activity against Aureobasidium pullulans BAM10 ATCC 9348 after 7 days by microtiter method. It is filed as functional. As to conditions: BAM10 ATCC 9348, 168 h. The method in brief:
as §1

The subject of experiment [18] is Chaetomium globosum. Put plainly: Fungicidal activity against Chaetomium globosum BAM12 ATCC 6205 after 7 days by microtiter method. It is filed as functional. The settings on record: BAM12 ATCC 6205, 168 h. The method in brief:
as §1

≈ marks a conversion by molar mass, not a printed value.

In the case of `CCCSc1ccc2c(cc1=O)[C@@H](N)CCc1cc(OC)c(OC)c(OC)c1-2`, the IC50 came out at 2080 nM in the experiment on MCF7; 4240 nM with MDA-MB-231; 3420 nM in the experiment on DLD-1; 3830 nM in the experiment on LoVo; 670 nM in the experiment “cells”; 22 nM with SK-OV-3 [1]. The compound further returned an IC50 with SK-OV-3 [2] of 46 nM. In addition, the MFC with Aspergillus niger [3] was more than 4000 µg/mL; in the experiment with Aspergillus versicolor [4] it was more than 4000 µg/mL; against Paecilomyces variotii [5], 1000 µg/mL (≈ 2490 µM); against Talaromyces funiculosus [6], 2000 µg/mL (≈ 4980 µM); with Trichoderma viride [7], 2000 µg/mL (≈ 4980 µM); with Aspergillus niger [11], more than 4000 µg/mL. Also, the MFC was more than 4000 µg/mL against Aspergillus versicolor [12]; 1000 µg/mL (≈ 2490 µM) against Paecilomyces variotii [13]; 2000 µg/mL (≈ 4980 µM) with Talaromyces funiculosus [14]; 2000 µg/mL (≈ 4980 µM) in the experiment with Trichoderma viride [15]; 2000 µg/mL (≈ 4980 µM) in the experiment with Penicillium cyclopium [16]; more than 4000 µg/mL against Aureobasidium pullulans [17]. In the experiment with Chaetomium globosum [18], this compound came in with an MFC of more than 4000 µg/mL. Also, the MIC in the experiment with Penicillium cyclopium [8] is 2000 µg/mL (≈ 4980 µM); in the experiment with Aureobasidium pullulans [9] it was more than 4000 µg/mL; with Chaetomium globosum [10], more than 4000 µg/mL.

In the case of `COc1cc2c(c(OC)c1OC)-c1ccc(SC(C)C)c(=O)cc1[C@@H](N)CC2`, the IC50 with MCF7 worked out at 4900 nM; in the experiment with MDA-MB-231, 5000 nM; in the experiment with DLD-1, 6260 nM; in the experiment with LoVo, 130 nM; in the experiment “cells”, 1680 nM; with SK-OV-3 [1], 4 nM. The IC50 with SK-OV-3 [2] came out at 27 nM. For the same compound, the MFC against Aspergillus niger [3] was more than 4000 µg/mL; in the experiment with Aspergillus versicolor [4] it was more than 4000 µg/mL; in the experiment on Paecilomyces variotii [5], 1000 µg/mL (≈ 2490 µM); in the experiment with Talaromyces funiculosus [6], 1000 µg/mL (≈ 2490 µM); against Trichoderma viride [7], 2000 µg/mL (≈ 4980 µM); with Aspergillus niger [11], more than 4000 µg/mL. Also, the MFC was more than 4000 µg/mL in the experiment with Aspergillus versicolor [12]; 1000 µg/mL (≈ 2490 µM) against Paecilomyces variotii [13]; 1000 µg/mL (≈ 2490 µM) in the experiment on Talaromyces funiculosus [14]; 2000 µg/mL (≈ 4980 µM) with Trichoderma viride [15]; 500 µg/mL (≈ 1250 µM) in the experiment with Penicillium cyclopium [16]; 260 µg/mL (≈ 648 µM) against Aureobasidium pullulans [17]. The MFC with Chaetomium globosum [18] turned out to be 130 µg/mL (≈ 324 µM). Besides, the MIC in the experiment with Penicillium cyclopium [8] was 500 µg/mL (≈ 1250 µM); in the experiment with Aureobasidium pullulans [9], 260 µg/mL (≈ 648 µM); in the experiment with Chaetomium globosum [10], 130 µg/mL (≈ 324 µM).

Consider `O=C(/C=C/c1ccccc1)c1ccccc1` [CHALCONE], for which the MFC with Aspergillus niger [3] was found to be 65 µg/mL (≈ 312 µM); in the experiment on Aspergillus versicolor [4], 2000 µg/mL (≈ 9600 µM); against Paecilomyces variotii [5], 1000 µg/mL (≈ 4800 µM); with Talaromyces funiculosus [6], 130 µg/mL (≈ 624 µM); in the experiment with Trichoderma viride [7], 500 µg/mL (≈ 2400 µM); with Aspergillus niger [11], 65 µg/mL (≈ 312 µM). The MFC in the experiment with Aspergillus versicolor [12] came to 2000 µg/mL (≈ 9600 µM); against Paecilomyces variotii [13] it was 1000 µg/mL (≈ 4800 µM); against Talaromyces funiculosus [14], 130 µg/mL (≈ 624 µM); with Trichoderma viride [15], 500 µg/mL (≈ 2400 µM); with Penicillium cyclopium [16], 260 µg/mL (≈ 1250 µM); against Aureobasidium pullulans [17], 500 µg/mL (≈ 2400 µM). For the same compound, the MFC against Chaetomium globosum [18] amounted to 130 µg/mL (≈ 624 µM). Besides, the MIC stood at 260 µg/mL (≈ 1250 µM) in the experiment on Penicillium cyclopium [8], 500 µg/mL (≈ 2400 µM) with Aureobasidium pullulans [9] and 130 µg/mL (≈ 624 µM) with Chaetomium globosum [10].

On to `COc1cc2c(c(OC)c1OC)-c1ccc(OC)c(=O)cc1[C@@H](NC(C)=O)CC2` [COLCHICINE], for which the concentration for half-maximal inhibition (IC50) in the experiment on MCF7 is 41 nM; in the experiment on MDA-MB-231, 25 nM; with DLD-1 it was 43 nM; in the experiment with LoVo it was 119 nM; in “cells”, 586 nM; in the experiment with SK-OV-3 [1], 198 nM. This compound also had an IC50 with SK-OV-3 [2] of 210 nM. Also, the MFC in the experiment on Aspergillus niger [3], in the experiment on Aspergillus versicolor [4], against Paecilomyces variotii [5], in the experiment on Talaromyces funiculosus [6], in the experiment with Trichoderma viride [7] and against Aspergillus niger [11] was more than 4000 µg/mL in each case. The MFC against Aspergillus versicolor [12] is more than 4000 µg/mL; in the experiment on Paecilomyces variotii [13] it was more than 4000 µg/mL; in the experiment with Talaromyces funiculosus [14] it was more than 4000 µg/mL; against Trichoderma viride [15], more than 4000 µg/mL; against Penicillium cyclopium [16] it was more than 4000 µg/mL; in the experiment on Aureobasidium pullulans [17], 0.001 µg/mL (≈ 0.0025 µM). Also, the MFC with Chaetomium globosum [18] was more than 4000 µg/mL. In addition, the MIC with Penicillium cyclopium [8] was more than 4000 µg/mL; in the experiment on Aureobasidium pullulans [9], 0.001 µg/mL (≈ 0.0025 µM); against Chaetomium globosum [10] it was more than 4000 µg/mL.

Take `COc1cccc2c1C(=O)c1c(O)c3c(c(O)c1C2=O)C[C@@](O)(C(=O)CO)C[C@@H]3O[C@H]1C[C@H](N)[C@H](O)[C@H](C)O1` [DOXORUBICIN]: the IC50 with DLD-1 turned out to be 145 nM; in the experiment on LoVo, 78.3 nM; in the experiment “cells” it was 850 nM; in the experiment on SK-OV-3 [1], 32.6 nM; in the experiment on SK-OV-3 [2], 128 nM.

Regarding `CCCCNC(=O)OCC#CI` [IODOCARB], the MFC was determined as 2 µg/mL (≈ 7.12 µM) in the experiment with Aspergillus niger [3]; 2 µg/mL (≈ 7.12 µM) against Aspergillus versicolor [4]; 2 µg/mL (≈ 7.12 µM) against Paecilomyces variotii [5]; 2 µg/mL (≈ 7.12 µM) against Talaromyces funiculosus [6]; 100 µg/mL (≈ 356 µM) against Trichoderma viride [7]; 2 µg/mL (≈ 7.12 µM) in the experiment on Aspergillus niger [11]. The MFC in the experiment with Aspergillus versicolor [12] was 2 µg/mL (≈ 7.12 µM); against Paecilomyces variotii [13] it was 2 µg/mL (≈ 7.12 µM); against Talaromyces funiculosus [14], 2 µg/mL (≈ 7.12 µM); in the experiment on Trichoderma viride [15], 100 µg/mL (≈ 356 µM); against Penicillium cyclopium [16], 2 µg/mL (≈ 7.12 µM); in the experiment on Aureobasidium pullulans [17] it was 1 µg/mL (≈ 3.56 µM). The MFC in the experiment with Chaetomium globosum [18] was determined as 5 µg/mL (≈ 17.8 µM). For the same compound, the MIC against Penicillium cyclopium [8] worked out at 2 µg/mL (≈ 7.12 µM); against Aureobasidium pullulans [9] it was 1 µg/mL (≈ 3.56 µM); with Chaetomium globosum [10], 5 µg/mL (≈ 17.8 µM).

The term IC50 denotes the point on the concentration scale where inhibition reaches its midpoint. Read a low IC50 as higher potency.
